Legend:
Zea mays [1] = test: Effect on root volume in Zea mays (maize) seedlings at 100 to 800 ug/L; type: functional, organism-based
Summary of the method: (§1)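 Maize seedlings were grown in a chamber (12 h light, 10,000 lx, 25/20 °C, 60% RH) for five days under graded levels of S-(+)-, R-(-)- or racemic IM. Root diameter, volume, surface area and tip number were measured per plant with an automatic root scanner. Values are means ± SD of three replicates of 10 randomly selected seedlings each.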

Zea mays [2] = test: Phytotoxicity in Zea mays (maize) assessed as shoot dry weight assessed per 10 plants at 200 ug/L measured 5 days post compound treatment (reference value: 101.2 +/- 4.5 mg); type: functional
Zea mays [3] = test: Phytotoxicity in Zea mays (maize) assessed as root dry weight assessed per 10 plants at 100 ug/L measured 5 days post compound treatment (reference value: 42.8 +/- 0.7 mg); type: functional
Zea mays [4] = test: Reduction of root hair growth in Zea mays (maize) seedlings at 400 ug/L measured 48 hr post dose by microscopy; type: functional, organism-based
Summary of the method: (§2)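 Maize seedlings with primary roots about 2 mm long were moved to 0 or 400 µg L-1 S-(+)-, R-(-)- or racemic IM solution. After 48 h, root tips (border cells) and the densest root-hair zone were examined and photographed under a light microscope. Growth chamber: 12 h light, 25/20 °C, 60% RH.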

Zea mays [5] = test: Phytotoxicity in Zea mays (maize) assessed as shoot height at 800 ug/L measured 5 days post compound treatment (reference value: 6.89 +/- 0.30 cm); type: functional
Zea mays [6] = test: Effect on root surface area in Zea mays (maize) seedlings at 100 to 800 ug/L; type: functional, organism-based; summary of the method: as §1
Zea mays [7] = test: Phytotoxicity in Zea mays (maize) assessed as root dry weight assessed per 10 plants at 200 ug/L measured 5 days post compound treatment (reference value: 42.8 +/- 0.7 mg); type: functional
Zea mays [8] = test: Reduction in root tips in Zea mays (maize) seedlings at 100 to 800 ug/L; type: functional, organism-based; summary of the method: as §1
Zea mays [9] = test: Phytotoxicity in Zea mays (maize) assessed as shoot height at 400 ug/L measured 5 days post compound treatment (reference value: 6.89 +/- 0.30 cm); type: functional
Zea mays [10] = test: Phytotoxicity in Zea mays (maize) assessed as shoot height at 200 ug/L measured 5 days post compound treatment (reference value: 6.89 +/- 0.30 cm); type: functional
Zea mays [11] = test: Phytotoxicity in Zea mays (maize) assessed as shoot dry weight assessed per 10 plants at 400 ug/L measured 5 days post compound treatment (reference value: 101.2 +/- 4.5 mg); type: functional
Zea mays [12] = test: Phytotoxicity in Zea mays (maize) assessed as shoot height at 100 ug/L measured 5 days post compound treatment (reference value: 6.89 +/- 0.30 cm); type: functional
Zea mays [13] = test: Phytotoxicity in Zea mays assessed (maize) as total root length measured per plant at 400 ug/L measured 5 days post compound treatment (reference value: 12.32 +/- 1.46 cm); type: functional
Zea mays [14] = test: Phytotoxicity in Zea mays assessed (maize) as total root length measured per plant at 800 ug/L measured 5 days post compound treatment (reference value: 12.32 +/- 1.46 cm); type: functional
Zea mays [15] = test: Phytotoxicity in Zea mays (maize) assessed as shoot dry weight assessed per 10 plants at 800 ug/L measured 5 days post compound treatment (reference value: 101.2 +/- 4.5 mg); type: functional
Zea mays [16] = test: Phytotoxicity in Zea mays (maize) assessed as root dry weight assessed per 10 plants at 800 ug/L measured 5 days post compound treatment (reference value: 42.8 +/- 0.7 mg); type: functional
Zea mays [17] = test: Phytotoxicity in Zea mays (maize) assessed as root dry weight assessed per 10 plants at 400 ug/L measured 5 days post compound treatment (reference value: 42.8 +/- 0.7 mg); type: functional
Zea mays [18] = test: Phytotoxicity in Zea mays (maize) assessed as total root length measured per plant at 100 ug/L measured 5 days post compound treatment (reference value: 12.32 +/- 1.46 cm); type: functional
Zea mays [19] = test: Increase in root diameter in Zea mays (maize) seedlings at 100 to 800 ug/L; type: functional, organism-based; summary of the method: as §1
Zea mays [20] = test: Phytotoxicity in Zea mays (maize) assessed as shoot dry weight assessed per 10 plants at 100 ug/L measured 5 days post compound treatment (reference value: 101.2 +/- 4.5 mg); type: functional
Zea mays [21] = test: Phytotoxicity in Zea mays assessed (maize) as total root length measured per plant at 200 ug/L measured 5 days post compound treatment (reference value: 12.32 +/- 1.46 cm); type: functional
Zea mays [22] = test: Induction of ultrastructure damage of root tip statocytes in Zea mays (maize) seedlings assessed as reduction in organelle size at 400 ug/L measured 48 hr post dose by transmission electron microscopy; type: functional, organism-based
Summary of the method: (§3)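 Maize seeds surface-sterilized in 10% NaOCl for 10 min, soaked 12 h, germinated on moist gauze. Root-tip sections of 1-3 mm were fixed in 4% glutaraldehyde, postfixed in OsO4 and embedded in Spurr's resin. 80 nm sections were viewed by TEM at 60 kV.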

Zea mays [23] = test: Reduction of sloughing of border cells from root tips in Zea mays (maize) seedlings at 400 ug/L measured 48 hr post dose by microscopy; type: functional, organism-based; summary of the method: as §2
Zea mays [24] = test: Reduction in root tips in Zea mays (maize) seedlings at 100 ug/L; type: functional, organism-based; summary of the method: as §1
Zea mays [25] = test: Induction of ultrastructure damage of root tip statocytes in Zea mays seedlings (maize) assessed as dictyosomers swelling at 400 ug/L measured 48 hr post dose by transmission electron microscopy; type: functional, organism-based; summary of the method: as §3
Zea mays [26] = test: Induction of ultrastructure damage of root tip statocytes in Zea mays (maize) seedlings assessed as induction of cell wall thickening at 400 ug/L measured 48 hr post dose by transmission electron microscopy; type: functional, organism-based; summary of the method: as §3
Zea mays [27] = test: Induction of ultrastructure damage of root tip statocytes in Zea mays (maize) seedlings assessed as reduction in starch grain size at 400 ug/L measured 48 hr post dose by transmission electron microscopy; type: functional, organism-based; summary of the method: as §3
Zea mays [28] = test: Induction of ultrastructure damage of root tip statocytes in Zea mays (maize) seedlings at 400 ug/L measured 48 hr post dose by transmission electron microscopy; type: functional, organism-based; summary of the method: as §3
Zea mays [29] = test: Induction of ultrastructure damage of root tip statocytes in Zea mays (maize) seedlings assessed as destruction of mitochondria envelope membranes at 400 ug/L measured 48 hr post dose by transmission electron microscopy; type: functional, organism-based; summary of the method: as §3
Zea mays [30] = test: Effect on cell organelles in root tip statocytes in Zea mays (maize) seedlings at 400 ug/L measured 48 hr post dose by transmission electron microscopy; type: functional, organism-based; summary of the method: as §3

| Compound | Activity (Zea mays [1]) | Activity (Zea mays [2]) [mg] | Activity (Zea mays [3]) [mg] | Activity (Zea mays [4]) | Activity (Zea mays [5]) [cm] | Activity (Zea mays [6]) | Activity (Zea mays [7]) [mg] | Activity (Zea mays [8]) | Activity (Zea mays [9]) [cm] | Activity (Zea mays [10]) [cm] | Activity (Zea mays [11]) [mg] | Activity (Zea mays [12]) [cm] | Activity (Zea mays [13]) [cm] | Activity (Zea mays [14]) [cm] | Activity (Zea mays [15]) [mg] | Activity (Zea mays [16]) [mg] | Activity (Zea mays [17]) [mg] | Activity (Zea mays [18]) [cm] | Activity (Zea mays [19]) | Activity (Zea mays [20]) [mg] | other results |
| --- | --- | --- | --- | --- | --- | --- | --- | --- | --- | --- | --- | --- | --- | --- | --- | --- | --- | --- | --- | --- | --- |
| CCc1cnc(C2=NC(C)(C(C)C)C(=O)N2)c(C(=O)O)c1 (racemic) [IMAZETHAPYR] | Toxic | 107.8 | 36.1 | Non-toxic | 4 | Toxic | 34.6 | Toxic | 4.6 | 6.2 | 83.3 | 6.3 | 5.5 | 5.2 | 73.4 | 29 | 26.4 | 8.1 | Toxic | 92.4 | Activity (Zea mays [21]): 7.4 cm |
| CCc1cnc(C2=N[C@](C)(C(C)C)C(=O)N2)c(C(=O)O)c1 [R-(-)-IMAZETHAPYR] | Toxic | 91.9 | 33.8 | Toxic | 3.4 | Toxic | 30.5 | Toxic | 3.9 | 5.9 | 61.4 | 6.2 | 4.9 | 4.8 | 57.1 | 25.2 | 25.7 | 7.7 | Toxic | 90.3 | Activity (Zea mays [22]): Toxic; Activity (Zea mays [23]): Toxic; Activity (Zea mays [24]): Toxic; Activity (Zea mays [25]): Toxic; Activity (Zea mays [26]): Toxic; Activity (Zea mays [27]): Toxic; Activity (Zea mays [21]): 6.4 cm; Activity (Zea mays [28]): Toxic; Activity (Zea mays [29]): Toxic |
| CCc1cnc(C2=N[C@@](C)(C(C)C)C(=O)N2)c(C(=O)O)c1 [S-(+)-IMAZETHAPYR] | Toxic | 101.3 | 36.6 | Non-toxic | 5.1 | Toxic | 35.1 | Toxic | 5.7 | 6.3 | 85.4 | 6.5 | 7.2 | 6.1 | 75.6 | 29.6 | 30.3 | 9.4 | Non-toxic | 100 | Activity (Zea mays [24]): Non-toxic; Activity (Zea mays [30]): Non-toxic; Activity (Zea mays [27]): Non-toxic; Activity (Zea mays [21]): 8.9 cm; Activity (Zea mays [28]): Non-toxic |
